Assay results taken from paper PMC7610535 (Nature chemical biology, 2020).
Residue numbers refer to the chain shown, from its start.

Tests used:
AURORA-A^T217D = target: T1, AURORA-A^T217D (Homo sapiens, UniProt O14965, T217D); assay: Immunoblot of HA-tagged AURORA-A^T217D in IMR5 cells; assay type: cell-based; settings: 24 hours
T1 sequence (O14965 1-403 T217D): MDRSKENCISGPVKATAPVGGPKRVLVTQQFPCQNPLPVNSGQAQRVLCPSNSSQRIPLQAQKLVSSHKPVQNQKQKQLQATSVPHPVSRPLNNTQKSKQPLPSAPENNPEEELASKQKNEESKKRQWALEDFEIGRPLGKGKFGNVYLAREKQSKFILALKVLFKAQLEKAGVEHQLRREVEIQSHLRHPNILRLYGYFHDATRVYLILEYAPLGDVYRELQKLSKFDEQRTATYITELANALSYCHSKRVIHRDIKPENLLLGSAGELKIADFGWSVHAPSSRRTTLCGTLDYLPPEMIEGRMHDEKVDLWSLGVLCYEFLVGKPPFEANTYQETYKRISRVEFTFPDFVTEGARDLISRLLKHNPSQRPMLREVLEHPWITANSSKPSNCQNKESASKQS
How it was run: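 IMR5 cells expressing HA-tagged AURORA-A T217D or wild-type AURORA-A were exposed to graded concentrations for 24 h. RIPA lysates (20 min, 4 °C) were cleared and BCA-quantified. Equal protein was resolved by Bis-Tris PAGE and transferred to PVDF. Membranes were blocked 1 h in 5% milk/TBS-T and probed for HA-tagged AURORA-A overnight at 4 °C.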

AURKA = target: T2, AURKA (Homo sapiens, UniProt O14965); assay: Kinobead selectivity profiling: AURKA; assay type: binding
T2 sequence (O14965 1-403): T1 sequence (O14965 1-403 T217D) with D217T

- JB170-mediated depletion of AURORA-A^T217D (AURORA-A^T217D): largely abrogated
- Kd (AURKA): 99 nM
SMILES: COc1cc(Nc2ncc3c(n2)-c2ccc(Cl)cc2C(c2c(F)cccc2OC)=NC3)ccc1C(=O)NCCOCCOCCNC(=O)COc1cccc2c1C(=O)N(C1CCC(=O)NC1=O)C2=O (centres unmarked) [JB170]
